Source: PubChem (The Scripps Research Institute Molecular Screening Center)
A selection: hits, their analogues and other compounds. The true share with any hit is near 2.9%.
PAD4 FP inh: human PAD4 inhibitors, primary screen, biochemical, fluorescence polarization, 1536-well format; AID 485272, 2010; Protein-arginine deiminase type-4 (Homo sapiens), Q9UM07; recombinant PAD4, RCA probe fluorescence polarization; inhibition, % at 6.36 µM; actives 0.41% (n = 330,000);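 active means percent inhibition above a cutoff equal to the mean of all tested compounds plus 3 SD, cut at about 15% in these data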;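 further: 0% = PAD4 with RCA probe and DMSO and 100% = probe without PAD4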
PRMT1 FP inh: PRMT1 methyltransferase inhibitors, primary screen, biochemical, fluorescence polarization | Protein arginine N-methyltransferase 1 (Homo sapiens), Q99873 | recombinant PRMT1, activity-based probe fluorescence polarization | inhibition, % at 2.79 µM | actives 1.3% (n = 370,000) | AID 652257, 2013;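 active means inhibition above about 21% made by adding two undisclosed values, limit read from the data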
ABHD4 inh: ABHD4 inhibitors, primary screen, biochemical, fluorescence polarization, mouse; inhibition, % at 8.92 µM; AID 720543, 2013; (Lyso)-N-acylphosphatidylethanolamine lipase (Mus musculus), Q8VD66; purified mABHD4, FP-Rh probe fluorescence polarization; actives 0.54% (n = 370,000);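 active means inhibition exceeding the mean over every tested compound plus 3 SD, cut at about 30% in these data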;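 further: 0% = plate median of compound wells and 100% = S159A mutant with DMSO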
Target sequence (Q8VD66 whole entry, looked up): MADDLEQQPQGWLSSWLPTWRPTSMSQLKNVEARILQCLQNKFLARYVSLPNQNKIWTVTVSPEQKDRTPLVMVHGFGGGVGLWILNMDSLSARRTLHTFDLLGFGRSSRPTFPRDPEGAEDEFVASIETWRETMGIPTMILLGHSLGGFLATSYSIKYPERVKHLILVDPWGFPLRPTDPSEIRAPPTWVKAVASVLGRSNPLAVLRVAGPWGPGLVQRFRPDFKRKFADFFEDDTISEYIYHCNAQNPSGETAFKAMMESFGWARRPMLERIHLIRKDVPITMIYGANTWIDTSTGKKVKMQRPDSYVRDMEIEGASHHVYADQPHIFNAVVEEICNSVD
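System: mouse ABHD4 enzyme, wild type / Medium: HEPES pH 7.0, NaCl, Pluronic buffer / Reagent: FP-Rh activity-based fluorescent probe / Control set: S159A mutant high control, sample median low control / Detection: fluorescence polarization with parallel and perpendicular emission, 525/598 nm / Schedule: 45 min + 60 min at 25 °C / Compound dosing: 8.92 µM, single dose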
TCR CD3 inh: inhibitors of human TCR-CD3 interaction, primary screen, biochemical, fluorescence, TAMRA-labeled TCR probe. T-cell receptor (TCR). inhibition, % at 9.4 µM. actives 0.37% (n = 360,000). AID 651800, 2012; in the data active means inhibition above about 19%;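 further: recombinant mutant TCR 2C K166C tagged with TAMRA read by polarization; 0% = receptor in buffer alone and 100% = receptor with positive control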
SIAE primary: human SIAE inhibitors, primary screen, biochemical, fluorescence polarization, FP-Rh probe, 1536-well HTS; Sialate O-acetylesterase (Homo sapiens), Q9HAT2; SIAE FP-Rh probe binding; inhibition, % at 9.66 µM; actives 0.69% (n = 370,000); AID 1053197, 2014;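 active means inhibition above a cutoff: mean of compounds within the control limits plus 3 SD of those, cut at about 17% in these data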;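 further: 0% = plate median of compound wells and 100% = probe without SIAE protein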
HTRA1 inhibitor: HTRA1 serine protease inhibitors, primary screen, biochemical, fluorescence polarization, HTS; inhibition, % at 5.96 µM; actives 0.5% (n = 340,000); Q92743; recombinant HTRA1, FP-rhodamine activity-based probe; in the data active means inhibition above about 36%;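 further: 0% = enzyme with DMSO and 100% = wells lacking enzyme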
Active calls of the source: *; / = no result shown.

SMILES | PAD4 FP inh | PRMT1 FP inh | ABHD4 inh | TCR CD3 inh | SIAE primary | HTRA1 inhibitor
Cc1ccc(Nc2c(-c3ccc(C)o3)nc3ncccn23)cc1 | -7.7 | 11.3 | 8.1 | -2.4 | 3.0 | 5.9
Cc1cc(N/N=C/c2ccccc2)nc(NCc2ccccc2)n1 | -4.4 | 3.7 | 11.8 | 2.6 | -0.4 | -5.8
CCOC(=O)Nc1ccc2c(c1)[C@@]1(CC(=O)N(CC(C)C)C1c1ccccc1)C(=O)N2C (stereo not given in full) | / | 2.1 | 0.9 | / | 0.1 | /
CCc1[nH]nc2c1C(c1cccc(OC(=O)N3CCOCC3)c1)C(C#N)=C(N)O2 (stereo not given) | -6.0 | -0.9 | -0.3 | 6.6 | 25.0* | 1.7
COC1C(O)CCC2(CO2)C1C1(C)OC1CC=C(C)C (stereo not given) | / | 1.8 | -3.2 | 5.5 | -4.9 | /
O=C(N/N=C/c1ccco1)c1cccc(N2Cc3ccccc3C2)c1 | -7.7 | 7.9 | -0.9 | 24.5* | -1.9 | 10.4
O=C1c2cc(Br)ccc2N(Cc2ccc(Br)cc2)S(=O)(=O)C1c1cc(Cl)c(Cl)cc1[N+](=O)[O-] (stereo not given) | -1.2 | / | / | / | / | 52.6*
O=C1c2cc(O)c(O)cc2S(=O)(=O)C1c1ccccc1 (stereo not given) | 1.1 | 23.8* | 24.1 | 5.6 | 2.1 | 6.6
COc1ccc(NC(=O)NCCCN2CCN(c3ccc(F)cc3)CC2)cc1OC | / | -3.0 | 5.0 | / | -1.2 | /
Cc1ccc(-n2c(SCc3nc4ccccc4[nH]3)nnc2-c2ccccn2)cc1 | / | -2.5 | 1.6 | / | -1.3 | /
CC(C)CN1C(=O)C[C@]2(C(=O)N(C)c3ccc(NS(=O)(=O)C4CC4)cc32)C1c1ccccc1 (stereo not given in full) | / | -9.2 | -0.2 | / | -15.5 | /
COC1=C(Br)C(=O)c2nc(C)ccc2C1=O | / | 28.2* | 20.9 | 19.1* | -7.2 | 15.9
COc1ccc(-c2cc(-c3nnc(SCC(=O)Nc4ccccc4-c4ccccc4)n3N)[nH]n2)cc1 | / | -4.0 | -13.1 | / | -21.8 | /
CCCC(=O)OC12CCCN(C1)/C(=C/c1cccc(N(C)C)c1)C2 (stereo not given) | / | 1.6 | 8.6 | / | 11.7 | /
Oc1ccccc1-c1cc(-c2ccco2)[nH]n1 | -10.8 | 23.1* | 7.0 | -8.7 | -28.2 | -13.8
N#Cc1c(SCC(=O)Nc2cccc(C(F)(F)F)c2)sc2c(O)cc(=O)[nH]c12 | -11.0 | 21.3* | -29.9 | 4.7 | -29.6 | -16.5
COc1ccccc1CCn1cnc(-c2cccc(Br)c2)c1CC(C)C | / | 4.2 | -3.6 | -5.7 | -5.3 | /
O=C(NC1CC1)c1ccc2c(c1)S(=O)(=O)c1cc(Cl)ccc1C2=O | 19.9* | 1.0 | 2.6 | 2.1 | 5.1 | /
O=C(CCl)Nc1nc(-c2ccco2)c(-c2ccco2)s1 | 3.2 | 31.8* | 10.4 | 4.8 | 2.2 | -0.4
O=C(/C=C/c1ccc(-c2ccccc2)o1)c1ccccc1 | -8.4 | 24.6* | 7.7 | 6.4 | 1.4 | -16.2
COC(=O)CC1OCC=C2CN3CCC45C6=CC(=O)C(=O)C([N+](=O)[O-])=C6NC4C1C2CC35 (stereo not given) | / | 29.8* | 4.4 | 7.5 | 4.0 | /
O=C(Nc1ccc2c(c1)OCO2)c1cc2ncc(Br)cn2n1 | / | 0.4 | -0.8 | 7.9 | 68.4* | 14.3
O=C1CCC2(CCCCC2)N1CCCO | / | 3.3 | 3.3 | / | 0.1 | /
O=C(OCc1ccccc1)c1ccc(NCc2cc(O)ccc2O)cc1 | / | 21.9* | 20.1 | -0.6 | 12.2 | 12.3
O=C(N/N=C/c1ccco1)c1cccc(N2CCCC2=O)c1 | 0.7 | -2.9 | 12.8 | 6.1 | 0.2 | 11.8
O=C1CC(c2ccc(F)cc2)CC(O)=C1C1NCCc2ccccc21 (stereo not given) | 2.3 | -0.7 | 4.1 | 7.1 | -1.4 | 2.2
O=C(CN(CCc1ccccc1)S(=O)(=O)c1ccc(F)cc1)N1CCOCC1 | / | 2.1 | 7.8 | / | 4.4 | /
C=CCc1cccc(/C=N/c2ncccc2O)c1O | -5.3 | 21.8* | 25.0 | 7.5 | 16.3 | 10.0
COC/C=C/C1=CC2=CC(=O)C(C)(OC(=O)c3cnc4ccccc4n3)C(=O)C2=CO1 (stereo not given) | 49.8* | / | / | / | / | /
